In assay [1] the target is T1, Glutamate receptor ionotropic, kainate 1 (Homo sapiens, UniProt P39086). As to the kind of experiment: Antagonist activity at human homomeric GluR5 expressed in HEK293 cells assessed as inhibition of intracellular calcium concentration by FLIPR assay. Type of assay: functional, cell-based. Background: Calcium flux is commonly read through the fluorescence of an indicator in the cells.

Another assay addresses Glutamate receptor 1 (Rattus norvegicus, UniProt P19490). Description: Antagonist activity at rat homomeric recombinant GluR1 expressed in HEK293 cells assessed as inhibition of intracellular calcium concentration by FLIPR assay. The format is functional, cell-based. The procedure, abridged:
(§1)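 AMPA-subunit HEK293 lines were grown with 100 μg/mL SPD 502 in the medium. Cells were loaded with 2 μM Fluo-4-AM for 30 min at room temperature and washed into Na⁺-free Ringer at pH 7.4. All solutions contained 100 μM cyclothiazide. Test compound was preincubated 1.5 min before 25 μM Glu (final) was added. The Ca²⁺ rise was read by FLIPR at room temperature. Solvent (EtOH or DMSO) was ≤1.0%.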

The next assay addresses Glutamate receptor 2 (Rattus norvegicus, UniProt P19491). Description: Antagonist activity at rat homomeric recombinant GluR2 expressed in HEK293 cells assessed as inhibition of intracellular calcium concentration by FLIPR assay. Type of assay: functional, cell-based. In a few lines:
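Cells were loaded with 2 μM Fluo-4-AM for 30 min at room temperature and washed into Na⁺-free Ringer at pH 7.4. All solutions contained 100 μM cyclothiazide. The Ca²⁺ rise was read by FLIPR at room temperature. Solvent (EtOH or DMSO) was ≤1.0%.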

The next assay deals with Glutamate receptor 3 (Rattus norvegicus, UniProt P19492). Description: Antagonist activity at rat homomeric recombinant GluR3 expressed in HEK293 cells assessed as inhibition of intracellular calcium concentration by FLIPR assay. The format is functional, cell-based. The procedure, abridged:
as §1

The next assay addresses Glutamate receptor 4 (Rattus norvegicus, UniProt P19493). Description: Antagonist activity at rat homomeric recombinant GluR4 expressed in HEK293 cells assessed as inhibition of intracellular calcium concentration by FLIPR assay. Type of assay: functional, cell-based. The procedure, abridged:
as §1

The target of assay [2] is Glutamate receptor ionotropic, kainate 2 (Homo sapiens, UniProt Q13002). Description: Antagonist activity at human homomeric GluR6 expressed in HEK293 cells assessed as inhibition of intracellular calcium concentration by FLIPR assay. The format is functional, cell-based. In a few lines:
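Stably transfected HEK293 cells were grown in DMEM with 10% FCS at 37 °C. Cells were plated on PEI-coated plates 24 h before loading with 2 μM Fluo-4-AM for 60 min at room temperature, then washed into Na⁺-free Ringer at pH 7.4. Test compound was preincubated 1.5 min, then 0.2 μM domoic acid (final) was added. The Ca²⁺ rise was read by FLIPR (ex 488 nm, em 510–570 nm). IC50 reported.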

Assay [3] addresses T1, Glutamate receptor ionotropic, kainate 1. As to the kind of experiment: Displacement of [3HATPA from human recombinant GluR5. In a few lines: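 GluR5 HEK293 membranes were washed in 50 mM Tris-HCl (pH 7.1) at 0–4 °C and centrifuged at 27000g. 46–84 μg protein was incubated with 3 nM [³H]ATPA for 60 min at 2 °C. Nonspecific binding was defined with 0.6 mM Glu. Binding was stopped by rapid filtration and counted by liquid scintillation. Compounds were tested at 3–30 μM.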

The next assay has as its system Mus musculus. Description: Effect on ATPA-induced rigidity in mouse dosed intravenously 30 mins before ATPA administration. Particulars: iv. Type of assay: functional. The procedure, abridged: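 Female NMRI mice (20–25 g) received test substance iv (n = 8 per dose) 30 min before iv ATPA at 30 mg/kg. ATPA was given at 3 mg/mL in saline, pH 7. Rigidity was scored 30 min after ATPA as loss of righting and lack of movement on a 45° grid. Results were taken as the percent of mice rigid, and ED50 was derived.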

Assay [4] concerns the target Glutamate receptor 1 (Rattus norvegicus) (UniProt P19490). As to the kind of experiment: Antagonist activity at rat homomeric recombinant GluR1 expressed in HEK293 cells assessed as inhibition of intracellular calcium concentration at 30 uM by FLIPR assay. The format is functional, cell-based. In a few lines:
as §1

In assay [5] the target is Glutamate receptor 2 (Rattus norvegicus) (UniProt P19491). As to the kind of experiment: Antagonist activity at rat homomeric recombinant GluR2 expressed in HEK293 cells assessed as inhibition of intracellular calcium concentration at 30 uM by FLIPR assay. Type of assay: functional, cell-based. In a few lines: as §1
Assay [6] addresses Glutamate receptor 3 (Rattus norvegicus) (UniProt P19492). Description: Antagonist activity at rat homomeric recombinant GluR3 expressed in HEK293 cells assessed as inhibition of intracellular calcium concentration at 30 uM by FLIPR assay. The format is functional, cell-based. The procedure, abridged: as §1
Assay [7] concerns the target Glutamate receptor 4 (Rattus norvegicus) (UniProt P19493). As to the kind of experiment: Antagonist activity at rat homomeric recombinant GluR4 expressed in HEK293 cells assessed as inhibition of intracellular calcium concentration at 30 uM by FLIPR assay. Type of assay: functional, cell-based. The procedure, abridged:
as §1

This passage reports IC50, ED50 and Activity results from ChEMBL document CHEMBL1149316, “Bioisosteric modifications of 2-arylureidobenzoic acids: selective noncompetitive antagonists for the homomeric kainate receptor subtype GluR5” (J Med Chem, 2004).

Calls of active or inactive are those of the source. No cut-off for these calls is given here.

Glutamate receptor 3, sequence (P19492 whole entry): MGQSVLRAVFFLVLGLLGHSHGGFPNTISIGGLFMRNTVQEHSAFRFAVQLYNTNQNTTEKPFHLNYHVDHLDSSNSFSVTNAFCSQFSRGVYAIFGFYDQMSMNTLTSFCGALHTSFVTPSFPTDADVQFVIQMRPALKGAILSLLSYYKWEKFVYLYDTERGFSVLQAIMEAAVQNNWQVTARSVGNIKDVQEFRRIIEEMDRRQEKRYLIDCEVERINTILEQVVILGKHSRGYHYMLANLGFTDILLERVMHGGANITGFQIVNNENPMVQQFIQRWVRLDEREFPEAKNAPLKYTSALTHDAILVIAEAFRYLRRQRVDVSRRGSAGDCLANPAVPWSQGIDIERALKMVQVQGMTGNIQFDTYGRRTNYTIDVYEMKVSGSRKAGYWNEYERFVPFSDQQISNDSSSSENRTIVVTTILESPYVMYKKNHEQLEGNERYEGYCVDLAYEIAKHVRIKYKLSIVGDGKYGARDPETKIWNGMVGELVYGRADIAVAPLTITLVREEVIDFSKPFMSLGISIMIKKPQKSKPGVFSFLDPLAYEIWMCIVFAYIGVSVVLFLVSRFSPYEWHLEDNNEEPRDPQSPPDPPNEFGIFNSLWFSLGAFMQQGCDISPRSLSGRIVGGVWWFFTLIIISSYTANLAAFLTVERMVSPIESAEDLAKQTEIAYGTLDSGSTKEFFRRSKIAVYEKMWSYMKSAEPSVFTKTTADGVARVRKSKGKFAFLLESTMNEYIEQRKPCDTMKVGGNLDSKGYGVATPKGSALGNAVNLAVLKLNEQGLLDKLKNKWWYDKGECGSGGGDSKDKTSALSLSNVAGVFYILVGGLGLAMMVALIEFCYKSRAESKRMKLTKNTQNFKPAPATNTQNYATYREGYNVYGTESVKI
Glutamate receptor 3 (Rattus norvegicus), sequence (P19492 whole entry): as above
T1 sequence (P39086 whole entry): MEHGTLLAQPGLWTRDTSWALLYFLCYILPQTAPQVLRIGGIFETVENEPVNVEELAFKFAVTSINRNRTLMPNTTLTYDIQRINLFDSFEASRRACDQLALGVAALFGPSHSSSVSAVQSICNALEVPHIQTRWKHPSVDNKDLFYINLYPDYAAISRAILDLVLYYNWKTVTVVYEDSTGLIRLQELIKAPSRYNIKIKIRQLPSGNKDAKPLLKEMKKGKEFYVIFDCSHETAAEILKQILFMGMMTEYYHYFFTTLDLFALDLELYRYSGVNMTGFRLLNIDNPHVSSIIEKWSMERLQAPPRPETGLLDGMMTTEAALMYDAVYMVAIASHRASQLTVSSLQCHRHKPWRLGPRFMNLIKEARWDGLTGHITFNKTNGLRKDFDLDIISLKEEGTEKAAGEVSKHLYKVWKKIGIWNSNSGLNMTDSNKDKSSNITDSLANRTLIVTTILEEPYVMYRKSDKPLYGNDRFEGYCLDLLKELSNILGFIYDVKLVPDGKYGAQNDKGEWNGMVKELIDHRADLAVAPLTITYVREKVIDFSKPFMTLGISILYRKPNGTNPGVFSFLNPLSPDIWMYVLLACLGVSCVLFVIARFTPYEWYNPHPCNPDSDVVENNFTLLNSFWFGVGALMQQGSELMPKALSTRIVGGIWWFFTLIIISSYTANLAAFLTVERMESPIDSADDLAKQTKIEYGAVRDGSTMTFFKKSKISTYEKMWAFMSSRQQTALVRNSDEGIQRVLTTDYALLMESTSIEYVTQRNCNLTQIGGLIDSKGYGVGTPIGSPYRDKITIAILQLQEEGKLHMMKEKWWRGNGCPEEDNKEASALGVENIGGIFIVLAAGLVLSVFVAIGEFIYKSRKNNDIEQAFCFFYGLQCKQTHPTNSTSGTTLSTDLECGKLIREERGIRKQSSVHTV
Glutamate receptor 1 (Rattus norvegicus), sequence (P19490 whole entry): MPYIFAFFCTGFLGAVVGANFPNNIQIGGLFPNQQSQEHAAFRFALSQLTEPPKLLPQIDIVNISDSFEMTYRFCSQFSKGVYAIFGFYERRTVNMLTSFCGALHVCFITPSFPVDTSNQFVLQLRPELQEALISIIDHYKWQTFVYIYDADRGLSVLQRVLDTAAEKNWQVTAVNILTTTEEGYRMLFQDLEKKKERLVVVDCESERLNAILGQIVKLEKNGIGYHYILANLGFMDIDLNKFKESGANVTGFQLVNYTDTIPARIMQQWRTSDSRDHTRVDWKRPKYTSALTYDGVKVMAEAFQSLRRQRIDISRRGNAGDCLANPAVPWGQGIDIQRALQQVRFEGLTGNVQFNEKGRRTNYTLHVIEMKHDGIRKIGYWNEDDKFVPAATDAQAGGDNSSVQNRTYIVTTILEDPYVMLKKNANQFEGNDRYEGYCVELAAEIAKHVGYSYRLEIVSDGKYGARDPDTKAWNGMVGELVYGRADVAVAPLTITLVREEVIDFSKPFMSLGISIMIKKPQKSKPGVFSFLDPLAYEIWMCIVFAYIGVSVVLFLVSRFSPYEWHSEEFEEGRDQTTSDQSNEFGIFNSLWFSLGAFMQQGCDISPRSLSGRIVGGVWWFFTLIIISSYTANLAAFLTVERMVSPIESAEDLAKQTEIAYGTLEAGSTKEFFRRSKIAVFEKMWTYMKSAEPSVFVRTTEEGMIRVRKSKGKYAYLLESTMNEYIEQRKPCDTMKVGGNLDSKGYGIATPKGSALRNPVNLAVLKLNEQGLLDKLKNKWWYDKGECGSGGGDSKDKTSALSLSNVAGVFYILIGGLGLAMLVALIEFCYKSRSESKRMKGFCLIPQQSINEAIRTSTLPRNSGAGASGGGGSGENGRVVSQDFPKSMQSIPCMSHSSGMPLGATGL
Glutamate receptor 1, sequence (P19490 whole entry): as above
Glutamate receptor 4 (Rattus norvegicus), sequence (P19493 whole entry): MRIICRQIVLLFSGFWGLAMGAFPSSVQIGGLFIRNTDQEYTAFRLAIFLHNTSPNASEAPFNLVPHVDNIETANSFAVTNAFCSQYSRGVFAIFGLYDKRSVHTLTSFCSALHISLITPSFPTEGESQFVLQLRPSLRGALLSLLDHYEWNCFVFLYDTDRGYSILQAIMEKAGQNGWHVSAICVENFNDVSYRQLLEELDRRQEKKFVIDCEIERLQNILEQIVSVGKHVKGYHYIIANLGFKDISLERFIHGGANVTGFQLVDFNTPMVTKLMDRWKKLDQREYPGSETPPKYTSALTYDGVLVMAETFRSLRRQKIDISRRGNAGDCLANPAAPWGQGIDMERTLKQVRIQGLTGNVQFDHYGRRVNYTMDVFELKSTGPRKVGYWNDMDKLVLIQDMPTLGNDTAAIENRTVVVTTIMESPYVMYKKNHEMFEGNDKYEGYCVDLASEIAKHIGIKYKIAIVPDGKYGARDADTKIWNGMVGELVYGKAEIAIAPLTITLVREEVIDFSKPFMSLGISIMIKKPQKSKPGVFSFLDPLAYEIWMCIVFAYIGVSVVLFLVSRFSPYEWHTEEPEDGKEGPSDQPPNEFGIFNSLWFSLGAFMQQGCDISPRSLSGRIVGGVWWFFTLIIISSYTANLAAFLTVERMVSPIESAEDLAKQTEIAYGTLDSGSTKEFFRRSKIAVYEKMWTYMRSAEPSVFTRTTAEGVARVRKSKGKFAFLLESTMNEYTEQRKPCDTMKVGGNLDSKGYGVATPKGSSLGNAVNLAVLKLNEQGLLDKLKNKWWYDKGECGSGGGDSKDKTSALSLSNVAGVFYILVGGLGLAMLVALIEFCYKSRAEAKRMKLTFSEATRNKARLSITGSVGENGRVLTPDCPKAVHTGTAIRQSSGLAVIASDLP
Glutamate receptor 4, sequence (P19493 whole entry): as above
Glutamate receptor 2 (Rattus norvegicus), sequence (P19491 whole entry): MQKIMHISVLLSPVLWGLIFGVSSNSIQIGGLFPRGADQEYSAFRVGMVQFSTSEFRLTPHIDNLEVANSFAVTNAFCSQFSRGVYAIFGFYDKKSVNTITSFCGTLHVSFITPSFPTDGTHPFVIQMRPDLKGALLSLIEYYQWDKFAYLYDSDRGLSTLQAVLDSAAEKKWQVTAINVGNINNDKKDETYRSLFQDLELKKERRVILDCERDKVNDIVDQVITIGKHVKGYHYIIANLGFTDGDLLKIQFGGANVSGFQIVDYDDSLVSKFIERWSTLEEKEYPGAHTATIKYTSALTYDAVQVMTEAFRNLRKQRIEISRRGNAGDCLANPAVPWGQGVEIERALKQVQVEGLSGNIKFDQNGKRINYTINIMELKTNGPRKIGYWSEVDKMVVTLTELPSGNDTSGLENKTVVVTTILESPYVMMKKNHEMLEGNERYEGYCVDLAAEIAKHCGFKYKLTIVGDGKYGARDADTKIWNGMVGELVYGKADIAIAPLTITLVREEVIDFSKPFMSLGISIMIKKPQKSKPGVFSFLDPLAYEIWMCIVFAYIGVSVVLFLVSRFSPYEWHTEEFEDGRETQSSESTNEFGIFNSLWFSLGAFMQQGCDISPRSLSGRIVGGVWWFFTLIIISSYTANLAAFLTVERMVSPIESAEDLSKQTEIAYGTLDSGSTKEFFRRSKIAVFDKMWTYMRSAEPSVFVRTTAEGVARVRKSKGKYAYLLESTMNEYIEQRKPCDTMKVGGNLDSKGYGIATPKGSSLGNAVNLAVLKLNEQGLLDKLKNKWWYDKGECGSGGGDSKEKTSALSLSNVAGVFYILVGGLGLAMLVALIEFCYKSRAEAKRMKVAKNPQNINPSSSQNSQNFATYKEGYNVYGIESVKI
Glutamate receptor 2, sequence (P19491 whole entry): as above

In general, IC50 refers to the concentration needed to halve the response being measured. On to `COC(=O)c1ccc(Cl)cc1NC(=O)Nc1cccc(Br)c1`, for which the IC50 in assay [1] is greater than 30 µM.
In general, ED50 refers to the midpoint of the dose-response relation. A low value points to greater potency. Take `O=C(Nc1cccc(Br)c1)Nc1cc(Cl)ccc1S(=O)(=O)O`: the IC50 was greater than 100 µM on Glutamate receptor 1; greater than 100 µM on Glutamate receptor 2; greater than 100 µM on Glutamate receptor 3; greater than 100 µM at Glutamate receptor 4; 1.5 µM in assay [1]; 37 µM in assay [2]. Also, the IC50 in [3] was greater than 30 µM. For the same compound, the 50% effect level in the assay on Mus musculus (ED50) was put at a dose of 29 mg/kg.
In the case of `O=C(Nc1cccc(Br)c1)Nc1cc(Cl)ccc1-c1nnn[nH]1`, the IC50 on Glutamate receptor 1 is greater than 100 µM; on Glutamate receptor 2, greater than 100 µM; on Glutamate receptor 3, greater than 100 µM; on Glutamate receptor 4, greater than 100 µM; in [1] it was 2 µM; in assay [2], greater than 10 µM. The IC50 in assay [3] is greater than 30 µM. In addition, the result in assay [4], in [5], in assay [6] and in [7] was inactive. The compound also returned an ED50 with Mus musculus of 5.5 mg/kg.
`N#Cc1ccc(Cl)cc1NC(=O)Nc1cccc(C(F)(F)F)c1`: the IC50 in assay [1] is greater than 3 µM.
For the compound `O=C(O)CCc1ccc(Cl)cc1NC(=O)Nc1cccc(Br)c1`, the IC50 in assay [1] is greater than 30 µM.
For `O=C(O)Cc1ccc(Cl)cc1NC(=O)Nc1cccc(Br)c1`, the IC50 on Glutamate receptor 1 is greater than 100 µM; at Glutamate receptor 2, greater than 100 µM; at Glutamate receptor 3 it was greater than 100 µM; at Glutamate receptor 4, greater than 100 µM; in assay [1], 3.6 µM; in [2], greater than 50 µM. Also, in assay [3], the half-maximal inhibitory concentration (IC50) was greater than 30 µM. In addition, the outcome in assay [4], in assay [5], in [6] and in assay [7] was inactive. The ED50 with Mus musculus was greater than 30 mg/kg.
`O=C(O)c1ccc(Cl)cc1Nc1c(Nc2cccc(Br)c2)c(=O)c1=O`: the IC50 in [1] is greater than 30 µM.
`O=C(Nc1cccc(C(F)(F)F)c1)Nc1cc(Cl)ccc1CO`: in [1], the IC50 is greater than 10 µM.
As for `O=C(Nc1ccc2ccccc2c1)Nc1cc(Cl)ccc1C(=O)O`, the IC50 on Glutamate receptor 1, at Glutamate receptor 3 and on Glutamate receptor 4 was greater than 100 µM each time. Further, the outcome in [4], in assay [5], in assay [6] and in assay [7] was inactive. In the assay with Mus musculus, this compound showed an ED50 greater than 30 mg/kg.
On to `O=C(Nc1cccc(Br)c1)Oc1cc(Cl)ccc1C(=O)O`, for which, in assay [1], the IC50 is greater than 30 µM.
Consider `Nc1ccc(Cl)cc1NC(=O)Nc1cccc(C(F)(F)F)c1`, for which, in [1], the IC50 was greater than 30 µM.
Regarding `O=C(Nc1cccc(Br)c1)Nc1cc(Cl)ccc1[N+](=O)[O-]`, the half-inhibitory concentration (IC50) in [1] is greater than 3 µM.
Turning to `O=C(Nc1cccc(Br)c1)Nc1cc(Cl)ccc1-c1nc(=O)o[nH]1`, the IC50 was greater than 100 µM on Glutamate receptor 1; greater than 100 µM on Glutamate receptor 2; greater than 100 µM on Glutamate receptor 3; greater than 100 µM at Glutamate receptor 4; 4.6 µM in assay [1]; greater than 30 µM in assay [2]. Further, in [3], the IC50 was greater than 30 µM. The outcome in assay [4], in assay [5], in [6] and in assay [7] was inactive. In the assay on Mus musculus, this compound registered an ED50 greater than 100 mg/kg.
For `O=C(Nc1cccc(Br)c1)n1[nH]c(=O)c2ccc(Cl)cc21`, the IC50 in assay [1] is greater than 50 µM.
Take `O=C(Nc1cccc(C(F)(F)F)c1)Nc1cc(Cl)ccc1[N+](=O)[O-]`: the IC50 in [1] is greater than 3 µM.
Take `O=C(Nc1cccc(Br)c1)Nc1cc(Cl)ccc1C(=O)O`: the IC50 on Glutamate receptor 1, on Glutamate receptor 2, on Glutamate receptor 3 and at Glutamate receptor 4 was greater than 100 µM in each case. In addition, the outcome in assay [4], in assay [5], in assay [6] and in assay [7] was inactive.
Turning to `O=C(Nc1cccc(C(F)(F)F)c1)Nc1cc(Cl)ccc1O`, the IC50 in assay [1] was greater than 30 µM.
